According to ChEMBL document CHEMBL4477216, “Discovery and Optimization of Small Molecule Splicing Modifiers of Survival Motor Neuron 2 as a Treatment for Spinal Muscular Atrophy” (J Med Chem, 2016):

How the values were obtained:
Mus musculus [1] = experiment: In vivo inhibition of mRNA splicing of human SMN2 exon 7 in FVB.Cg-Tg(SMN2 delta 7 exon)4299Ahmb Tg(SMN2)89Ahmb Smn1tm1Msd/J mouse assessed as increase in SMN protein level in quadriceps at 3 mg/kg, ip qd administered on postnatal day 3 to day 9 by HTRF assay relative to control; format: functional; design: scale not given: the % may be the effect or the level left
Summary of the method: (§1)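 Homozygous Δ7 SMA mice were dosed IP once daily from PND3 to PND9 with compound or vehicle (100% DMSO solution, 2.5 mL/kg). Brain, spinal cord and quadriceps were homogenized in RIPA buffer with protease inhibitors. SMN was read by HTRF (anti-SMN d2 and Kryptate antibodies, overnight rt, 665/620 nm) and normalized to BCA total protein. Values are % change versus vehicle ±SD; 5-11 mice per group.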

Mus musculus [2] = experiment: In vivo inhibition of mRNA splicing of human SMN2 exon 7 in FVB.Cg-Tg(SMN2 delta 7 exon)4299Ahmb Tg(SMN2)89Ahmb Smn1tm1Msd/J mouse assessed as median survival time at 6 mg/kg/day, po bid administered on postnatal day 24 (reference value: 14 days); format: functional
Mus musculus [3] = experiment: In vivo inhibition of mRNA splicing of human SMN2 exon 7 in FVB.Cg-Tg(SMN2 delta 7 exon)4299Ahmb Tg(SMN2)89Ahmb Smn1tm1Msd/J mouse assessed as median survival time at 20 mg/kg/day, po bid administered on postnatal day 24 (reference value: 14 days); format: functional
Mus musculus [4] = experiment: In vivo inhibition of mRNA splicing of human SMN2 exon 7 in FVB.Cg-Tg(SMN2 delta 7 exon)4299Ahmb Tg(SMN2)89Ahmb Smn1tm1Msd/J mouse assessed as increase in SMN protein level in brain at 3 mg/kg, ip qd administered on postnatal day 3 to day 9 by HTRF assay relative to control; format: functional; design: scale not given: the % may be the effect or the level left; summary of the method: as §1
Mus musculus [5] = experiment: In vivo inhibition of mRNA splicing of human SMN2 exon 7 in FVB.Cg-Tg(SMN2 delta 7 exon)4299Ahmb Tg(SMN2)89Ahmb Smn1tm1Msd/J mouse assessed as median survival time at 3 mg/kg/day, ip administered on postnatal day 3 to day 23 (reference value: 14 days); format: functional
Mus musculus [6] = experiment: In vivo inhibition of mRNA splicing of human SMN2 exon 7 in FVB.Cg-Tg(SMN2 delta 7 exon)4299Ahmb Tg(SMN2)89Ahmb Smn1tm1Msd/J mouse assessed as median survival time at 1 mg/kg/day, ip administered on postnatal day 3 to day 23 (reference value: 14 days); format: functional
Homo sapiens [7] = species on record: Homo sapiens; experiment: Inhibition of mRNA splicing of human SMN2 exon 7 transfected in HEK293H cells assessed as compound concentration required to increase full-length SMN2 mRNA level by 1.5 times after 24 hrs by RT-qPCR analysis relative to GAPDH; format: cell-based
Summary of the method: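 HEK293H cells stably carrying the SMN2 minigene (exon 6 to 5' exon 8 fused to firefly luciferase) were plated and held for 6 h, then treated 24 h in duplicate at varying concentrations (0.5% DMSO). Full-length minigene mRNA and GAPDH were quantified by TaqMan RT-qPCR using actual PCR efficiencies. Results were normalized to GAPDH and DMSO and expressed as fold change versus DMSO.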

Homo sapiens [8] = species on record: Homo sapiens; experiment: Inhibition of mRNA splicing of SMN2 exon 7 in GM03813 fibroblasts derived from SMA patient assessed as compound concentration required to increase SMN protein level by 1.5 times after 24 hrs by HTRF assay
Mus musculus [9] = experiment: In vivo inhibition of mRNA splicing of human SMN2 exon 7 in FVB.Cg-Tg(SMN2 delta 7 exon)4299Ahmb Tg(SMN2)89Ahmb Smn1tm1Msd/J mouse assessed as increase in SMN protein level in spinal cord at 3 mg/kg, ip qd administered on postnatal day 3 to day 9 by HTRF assay relative to control; format: functional; design: scale not given: the % may be the effect or the level left; summary of the method: as §1
Mus musculus [10] = experiment: In vivo inhibition of mRNA splicing of human SMN2 exon 7 in FVB.Cg-Tg(SMN2 delta 7 exon)4299Ahmb Tg(SMN2)89Ahmb Smn1tm1Msd/J mouse assessed as increase in SMN protein level in quadriceps at 1 mg/kg, ip qd administered on postnatal day 3 to day 9 by HTRF assay relative to control; format: functional; design: scale not given: the % may be the effect or the level left; summary of the method: as §1
Mus musculus [11] = experiment: In vivo inhibition of mRNA splicing of human SMN2 exon 7 in FVB.Cg-Tg(SMN2 delta 7 exon)4299Ahmb Tg(SMN2)89Ahmb Smn1tm1Msd/J mouse assessed as median survival time at 0.1 mg/kg/day, ip administered on postnatal day 3 to day 23 (reference value: 14 days); format: functional
Mus musculus [12] = experiment: In vivo inhibition of mRNA splicing of human SMN2 exon 7 in FVB.Cg-Tg(SMN2 delta 7 exon)4299Ahmb Tg(SMN2)89Ahmb Smn1tm1Msd/J mouse assessed as median survival time at 0.3 mg/kg/day, ip administered on postnatal day 3 to day 23 (reference value: 14 days); format: functional
Mus musculus [13] = experiment: In vivo inhibition of mRNA splicing of human SMN2 exon 7 in FVB.Cg-Tg(SMN2 delta 7 exon)4299Ahmb Tg(SMN2)89Ahmb Smn1tm1Msd/J mouse assessed as median survival time at 0.6 mg/kg/day, po bid administered on postnatal day 24 (reference value: 14 days); format: functional
Mus musculus [14] = experiment: In vivo inhibition of mRNA splicing of human SMN2 exon 7 in FVB.Cg-Tg(SMN2 delta 7 exon)4299Ahmb Tg(SMN2)89Ahmb Smn1tm1Msd/J mouse assessed as increase in SMN protein level in spinal cord at 0.03 mg/kg, ip qd administered on postnatal day 3 to day 9 by HTRF assay relative to control; format: functional; design: scale not given: the % may be the effect or the level left; summary of the method: as §1
Mus musculus [15] = experiment: In vivo inhibition of mRNA splicing of human SMN2 exon 7 in FVB.Cg-Tg(SMN2 delta 7 exon)4299Ahmb Tg(SMN2)89Ahmb Smn1tm1Msd/J mouse assessed as increase in SMN protein level in quadriceps at 0.03 mg/kg, ip qd administered on postnatal day 3 to day 9 by HTRF assay relative to control; format: functional; design: scale not given: the % may be the effect or the level left; summary of the method: as §1
Mus musculus [16] = experiment: In vivo inhibition of mRNA splicing of human SMN2 exon 7 in FVB.Cg-Tg(SMN2 delta 7 exon)4299Ahmb Tg(SMN2)89Ahmb Smn1tm1Msd/J mouse assessed as increase in SMN protein level in brain at 0.03 mg/kg, ip qd administered on postnatal day 3 to day 9 by HTRF assay relative to control; format: functional; design: scale not given: the % may be the effect or the level left; summary of the method: as §1
Mus musculus [17] = experiment: In vivo inhibition of mRNA splicing of human SMN2 exon 7 in FVB.Cg-Tg(SMN2 delta 7 exon)4299Ahmb Tg(SMN2)89Ahmb Smn1tm1Msd/J mouse assessed as median survival time at 2 mg/kg/day, po bid administered on postnatal day 24 (reference value: 14 days); format: functional

SMILES | Activity (Mus musculus [1]) | MST (Mus musculus [2]) | MST (Mus musculus [3]) | Activity (Mus musculus [4]) | MST (Mus musculus [5]) | MST (Mus musculus [6]) | EC1.5 (Homo sapiens [7]) | EC1.5 (Homo sapiens [8]) | Activity (Mus musculus [9]) | Activity (Mus musculus [10]) | MST (Mus musculus [11]) | MST (Mus musculus [12]) | MST (Mus musculus [13]) | Activity (Mus musculus [14]) | Activity (Mus musculus [15]) | Activity (Mus musculus [16]) | MST (Mus musculus [17])
Cc1cn2nc(-c3cc(=O)n4cc(N5CCN(C)CC5)ccc4n3)cc2c(C)n1 | 218% | 45 days | >190 days | 230% | >190 days | 45 days | 35 nM | 160 nM | 189% | 129% |  |  |  |  |  |  | 
CCN1CCN(c2ccc3cc(-c4cn5cc(C)nc(C)c5n4)c(=O)oc3c2)C[C@@H]1C |  | >150 days |  |  |  | >150 days |  | 44 nM |  |  | 34 days | >55 days | 34 days | 7% | -3% | -10% | >55 days
Cc1cn2cc(-c3cc4ccc(N5CCN(C)CC5)cc4c(=O)o3)nc2c(C)n1 | 517% |  |  | 395% |  |  |  |  | 284% | 343% | >100 days | >100 days | >100 days |  |  |  | >100 days
